# Results of several laboratories.
# Each line is one published result; the experiments were not run side by side.
# Organism: Staphylococcus aureus
# Read-out: microbial growth
SMILES,assay,test system,setting,MIC
C=CCn1c(-c2ccc([N+](=O)[O-])cc2)nc2ccc(C)cc21,broth dilution,ATCC29213 MSSA,,32 µg/mL
NCCCC[C@H](N)C(=O)Nc1ccc(-n2nc(C(F)(F)F)cc2-c2ccc3c(ccc4ccccc43)c2)cc1,broth dilution,ATCC29213,24 h,4 µg/mL
CC1=NN(CNc2ccccc2)C(=O)C1=NNn1c(-c2ccccc2)nc2ccccc2c1=O,broth dilution,,24 h,221 µM
CC(C)Oc1c(NC(=O)c2ccc(NC(=O)[C@H](CC(N)=O)NC(=O)c3ccc(NC(=O)c4ccc(C#N)cc4)cc3)cc2)ccc(C(=O)Nc2ccncc2)c1O,,ATCC29213,,> 64 µg/mL
O=C(CCCN1CCC(O)(c2ccc(Cl)cc2)CC1)c1ccc(Br)cc1,,,,> 128 µg/mL
C/C=C(\C)c1cc(OC(=O)c2c(C)c(Cl)c(O)c(Cl)c2O)c(C)c(O)c1C(=O)O,broth dilution,16162,,64 µg/mL
O=C(O)CN1C(=O)/C(=C/c2c3ccccc3c(-c3ccc(N(c4ccccc4)c4ccccc4)cc3)c3ccccc23)SC1=S,broth dilution,ATCC25923,,> 1000 µg/mL
COc1ccc(-c2nc3ccccc3[nH]2)cc1OC,broth dilution,ATCC29213 MSSA,,128 µg/mL
CN[C@H](CC(C)C)C(=O)N[C@H]1C(=O)N[C@@H](CC(N)=O)C(=O)N[C@H]2C(=O)N[C@H]3C(=O)N[C@H](C(=O)N[C@H](C(=O)O)c4cc(O)cc(O)c4-c4cc3ccc4O)[C@H](O)c3ccc(c(Cl)c3)Oc3cc2cc(c3O[C@@H]2O[C@H](CO)[C@@H](O)[C@H](O)[C@H]2O[C@H]2C[C@](C)(N)[C@H](O)[C@H](C)O2)Oc2ccc(cc2Cl)[C@H]1O,broth dilution,ATCC29213,,1 µg/mL
Cc1cc(Cl)cc2sc(N(CCCn3ccnc3)C(=O)c3ccco3)nc12,,ATCC25923,,2.6 µM
CC1(C)S[C@@H]2[C@H](NC(=O)[C@H](N)c3ccccc3)C(=O)N2[C@H]1C(=O)O,broth dilution,745524,,4 µg/mL
CC(C)Oc1c(NC(=O)c2ccc(NC(=O)[C@H](CC(N)=O)NC(=O)c3ccc(NC(=O)c4ccc(C#N)cc4)cc3)cc2)ccc(C(=O)O)c1O,,ATCC29213,,> 64 µg/mL
CCOC(=O)/C(C#N)=C(\O)c1ccc(NC(=O)c2cccs2)cc1,,,,> 128 µg/mL
Cn1c(Nc2ccc(C(F)(F)F)cc2)nc2cc(Oc3ccnc(-c4ncc(C(F)(F)F)[nH]4)c3)ccc21,,NCTC8325,,30 µM
O=C(CCCCCCCC[P+](c1ccccc1)(c1ccccc1)c1ccccc1)Nc1cc(O)c(O)c(O)c1.[Br-],broth dilution,ATCC43300 MRSA,18 h,16 µg/mL
Cc1ccc2cccc(C(=O)O)c2c1,,,,> 128 µg/mL
COc1cc2nccc(Oc3ccc(NC(=O)Nc4cc(C)on4)c(Cl)c3)c2cc1OC,,NCTC8325,,> 30 µM
NC[C@H]1O[C@H](O[C@H]2[C@H](O)[C@@H](O[C@H]3O[C@H](CO)[C@@H](O)[C@H](N)[C@H]3O)[C@H](N)C[C@@H]2N)[C@H](N)C[C@@H]1O,,147,clinical isolate,6.25 µM
COc1c(C)c(OC)c2c(c1C)OC(c1ccccc1)CC2=O (stereo not drawn),broth dilution,ATCC25923,,5000 µg/mL
O=C1NC(=O)/C(=C/c2ccc3c(c2)OC(F)(F)O3)S1,,NCTC8325,,> 30 µM
C=CCn1c(-c2ccc(Cl)c(Cl)c2)nc2ccccc21,broth dilution,ATCC29213 MSSA,,64 µg/mL
CCCCCCC#Cc1cncc(-c2nnc(SCc3ccc([N+](=O)[O-])o3)n2C)c1,,MRSA,drug-resistant strain,≥ 20 µg/mL
CC1(C)S[C@@H]2[C@H](NC(=O)[C@H](N)c3ccccc3)C(=O)N2[C@H]1C(=O)O,broth dilution,ATCCBAA44,,16 µg/mL
C[C@@H](O)[C@H]1C(=O)N2C(C(=O)O)=C(S[C@@H]3CN[C@H](C(=O)N(C)C)C3)[C@H](C)[C@H]12,broth dilution,,24 h,0.0625 µg/mL
COc1cccc(OC)c1C(=O)N[C@@H]1C(=O)N2[C@@H]1SC(C)(C)[C@@H]2C(=O)O,,156,clinical isolate,25 µM
Cc1cc(=O)[nH]n1C(=O)c1ccc(-n2c(C)ccc2C)cc1,broth dilution,ATCC11632,18 h,125 µg/mL
C/C=C(\C)c1cc(O)c(C)c(OC(=O)c2c(C)c(Cl)c(O)c(Cl)c2O)c1,broth dilution,16162,,2 µg/mL
Cc1cc(C(=O)Nc2ccc(C(=O)N[C@@H](CC(N)=O)C(=O)Nc3ccc(C(=O)Nc4ccc(C(=O)Nc5ccc(C(=O)O)cc5)c(O)c4OC(C)C)cc3)cc2)ccc1C#N,,ATCC29213,,2 µg/mL
COc1cc2c(N3CCN(C(=O)Nc4ccc(OC(C)C)cc4)CC3)ncnc2cc1OCCCN1CCCCC1,,NCTC8325,,> 30 µM
CO[C@H]1[C@H](O[C@H]([C@H]2O[C@@H](n3ccc(=O)[nH]c3=O)[C@H](O)[C@@H]2O)[C@H](NCCCNC(=O)[C@@H](NC(=O)[C@@H](NC(=O)N[C@H](C(=O)O)C(C)C)[C@@H]2CCN=C(N)N2)[C@@H](OC(=O)CCCCCCCCCCCCN(O)C(=N)N)C(C)C)C(=O)O)O[C@H](CN)[C@H]1O,,NEWMAN,,18 µg/mL
O=C1NC(=S)S/C1=C\c1ccc(-c2ccc(N(c3ccccc3)c3ccccc3)cc2)c2ccccc12,broth dilution,ATCC43300,,1000 µg/mL
C/C(=C\c1ccc(O)cc1)C(=O)Nc1ccc(C(=O)N[C@@H](CC(N)=O)C(=O)Nc2ccc(C(=O)Nc3ccc(C(=O)Nc4ccc(C(=O)O)cc4)c(O)c3OC(C)C)cc2)cc1,,ATCC29213,,0.25 µg/mL
COC(=O)Nc1ccc(-c2nc(N3CCOCC3)c3cnn(C4CCN(Cc5cccnc5)CC4)c3n2)cc1,,NCTC8325,,> 30 µM
O=C(O)c1cn(C2CC2)c2cc(N3CCNCC3)c(F)cc2c1=O,,ATCC43300,drug-resistant strain,0.31 µg/mL
O=C(O)CN1C(=O)/C(=C/c2ccc(-c3ccc(N(c4ccccc4)c4ccccc4)cc3)c3ccccc23)NC1=S,broth dilution,ATCC25923,,> 1000 µg/mL
Cc1ccc2nc(-c3ccc(Cl)cc3Cl)[nH]c2c1,broth dilution,ATCC29213 MSSA,,64 µg/mL
N#Cc1c(O)c2c(-c3ccc(-c4ccccc4O)cc3)csc2[nH]c1=O,,NCTC8325,,> 30 µM
C[C@@H](O)[C@H]1C(=O)N2C(C(=O)O)=C(S[C@@H]3CN[C@H](C(=O)N(C)C)C3)[C@H](C)[C@H]12,broth dilution,KCTC1621,16 h,8 µM
CC[C@H](CO)Nc1nc(NCc2ccccc2)c2ncn(C(C)C)c2n1,,NCTC8325,,> 30 µM
COc1ccc(NCc2ccc(Oc3ccccn3)cc2)cc1,,,,> 3.1 µg/mL
Cc1nc(N)sc1-c1ccnc(Nc2ccc(N3CCOCC3)cc2)n1,,NCTC8325,,> 30 µM
Cc1ccc2nc(-c3ccncc3)[nH]c2c1,broth dilution,ATCC29213 MSSA,,64 µg/mL
